According to ChEMBL document CHEMBL4304748, “Design, Synthesis, and Biological Evaluation of a New Series of Carvedilol Derivatives That Protect Sensory Hair Cells from Aminoglycoside-Induced Damage by Blocking the Mechanoelectrical Transducer Channel” (J Med Chem, 2019):
pEC50, pKd: −log10 of the molar value. The source made the active and inactive calls. The calls are words filed in the database; no cut-off is given here.

Legend:
[1] = organism: Mus musculus; conditions: CD-1, 10 uM
[2] = organism: Mus musculus; conditions: CD-1, 10 uM; remark: listed apart in the source
[3] = Toxicity in 3 days post fertilized AB zebrafish larvae assessed as reduction in larvae survival at 30 uM incubated for 48 hrs; set-up: species or system Danio rerio; conditions: in vivo
Summary of the method: (§1)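 Zebrafish larvae at 3 dpf treated with compound at 30 or 100 μM for 48 h in three trials. Larvae scored for survival and for circulation, then startled and assayed for movement.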

[4] = Cytotoxicity in CD-1 mouse cochlea assessed as induction of cell damage in inner hair cell at 20 uM after 48 hrs by confocal microscopic analysis; format: toxicity, tissue-based
Summary of the method: (§2)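 Mouse cochlear cultures exposed for 48 h to compound, either alone or with 5 μM gentamicin. Controls received 0.5% DMSO, or 5 μM gentamicin + 0.5% DMSO. Hair cell survival counted in a 300 μm segment of the mid-basal region. Confocal imaging used to assess IHC and OHC stereociliary bundle morphology.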

[5] = system: Staphylococcus aureus; experiment: Effect on gentamycin-induced antibacterial activity against Staphylococcus aureus at 2.2 uM incubated for 16 to 20 hrs by BacTiter-Glo assay; format: ADME, organism-based; conditions: in vivo
[6] = system: Pseudomonas aeruginosa; experiment: Effect on gentamycin-induced antibacterial activity against Pseudomonas aeruginosa at 11 uM incubated for 16 to 20 hrs by BacTiter-Glo assay; format: ADME, organism-based; conditions: in vivo
[7] = Cytotoxicity in CD-1 mouse cochlea assessed as induction of cell death in inner hair cell at >=30 uM in presence of gentamicin after 48 hrs by confocal microscopic analysis; format: toxicity, tissue-based
Summary of the method: as §2

[8] = Toxicity in 3 days post fertilized AB zebrafish larvae assessed as effect on blood circulation at 30 uM incubated for 48 hrs by inverted microscopic method; set-up: species or system Danio rerio; conditions: in vivo
Summary of the method: as §1

[9] = system: Klebsiella pneumoniae; experiment: Effect on gentamycin-induced antibacterial activity against Klebsiella pneumoniae at 2.2 uM incubated for 16 to 20 hrs by BacTiter-Glo assay; format: ADME, organism-based; conditions: in vivo
[10] = Cytotoxicity in CD-1 mouse cochlea assessed as induction of cell death in outer hair cell at >=30 uM after 48 hrs by confocal microscopic analysis; format: toxicity, tissue-based
Summary of the method: as §2

[11] = Toxicity in 3 days post fertilized AB zebrafish larvae assessed as reduction in larvae survival at 100 uM incubated for 48 hrs; set-up: species or system Danio rerio; conditions: in vivo
Summary of the method: as §1

[12] = Cytotoxicity in CD-1 mouse cochlea assessed as disruption of hair bundle morphology in inner hair cell at 20 uM after 48 hrs by confocal microscopic analysis; format: toxicity, tissue-based
Summary of the method: as §2

[13] = Cytotoxicity in CD-1 mouse cochlea assessed as disruption of hair bundle morphology in outer hair cell at 20 uM in presence of gentamicin after 48 hrs by confocal microscopic analysis; format: toxicity, tissue-based
Summary of the method: as §2

[14] = system: Klebsiella pneumoniae; experiment: Effect on gentamycin-induced antibacterial activity against Klebsiella pneumoniae at 11 uM incubated for 16 to 20 hrs by BacTiter-Glo assay; format: ADME, organism-based; conditions: in vivo
[15] = Toxicity in 3 days post fertilized AB zebrafish larvae assessed as effect on blood circulation at 100 uM incubated for 48 hrs by inverted microscopic method; set-up: species or system Danio rerio; conditions: in vivo
Summary of the method: as §1

[16] = Cytotoxicity against CD-1 mouse cochlea assessed as induction of cell death in outer hair cell at >=30 uM after 48 hrs in presence of gentamicin by confocal microscopic analysis; format: toxicity, tissue-based
Summary of the method: as §2

[17] = Cytotoxicity in CD-1 mouse cochlea assessed as induction of cell death in inner hair cell at >=30 uM after 48 hrs by confocal microscopic analysis; format: toxicity, tissue-based
Summary of the method: as §2

[18] = organism: Mus musculus; conditions: CD-1, 10 uM; remark: listed apart in the source
[19] = organism: Mus musculus; experiment: Inhibition of MET channel in CD-1 mouse cochlea outer hair cells assessed as reduction in GTTR uptake at 100 uM preincubated for 5 mins followed by GTTR addition and measured after 24 mins by microscopic method
Summary of the method: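 Mouse cochlear cultures pre-incubated 5 min with 100 μM compound or 1% DMSO, then 0.2 μM gentamicin Texas Red (GTTR) added. GTTR fluorescence intensity measured in first-row OHCs, with 10 cells analysed from each of three separate experiments (N = 30).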

[20] = system: Staphylococcus aureus; experiment: Effect on gentamycin-induced antibacterial activity against Staphylococcus aureus at 11 uM incubated for 16 to 20 hrs by BacTiter-Glo assay; format: ADME, organism-based; conditions: in vivo
[21] = organism: Danio rerio; experiment: Otoprotective activity against neomycin-induced neuromast hair cell death in 4 days post fertilized AB zebrafish larvae assessed as increase in hair cell survival incubated for 1 hr by inverted microscopic method; format: functional, organism-based
[22] = Toxicity in 3 days post fertilized AB zebrafish larvae assessed as effect on larval movement at 100 uM incubated for 48 hrs; set-up: species or system Danio rerio; conditions: in vivo
Summary of the method: as §1

[23] = Binding affinity to MET in CD-1 mouse cochlear outer hair cells measured at -164 mV membrane potential by patch clamp assay
Summary of the method: (§3)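 MET currents recorded from OHCs before and during extracellular superfusion of compound at 1, 3 and 10 μM, over membrane potentials from -164 to +96 mV. Currents normalized to the peak control current at +96 mV for each cell. Dose–response curves built at each membrane potential and fitted with eq 1 to give K_D and Hill coefficient.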

[24] = Binding affinity to MET in CD-1 mouse cochlear outer hair cells measured at +16 mV membrane potential by patch clamp assay
Summary of the method: as §3

[25] = organism: Mus musculus; experiment: Inhibition of MET channel in CD-1 mouse cochlea outer hair bundles assessed as time constant of inward current decline at 1 uM at holding potential of […] by patch clamp assay
Summary of the method: (§4)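 MET channels opened by steps from a holding potential of -84 mV, with 1 or 3 μM compound superfused. Currents averaged from 10 repetitions. The current decline was fitted with single exponentials to give time constants, and drug entry rates into hair cells were calculated from these.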

[26] = Cytotoxicity in CD-1 mouse cochlea assessed as induction of cell death in outer hair cell at 10 to 20 uM after 48 hrs by confocal microscopic analysis; format: toxicity, tissue-based
Summary of the method: as §2

[27] = Cytotoxicity in CD-1 mouse cochlea assessed as disruption of hair bundle morphology in inner hair cell at 20 uM in presence of gentamicin after 48 hrs by confocal microscopic analysis; format: toxicity, tissue-based
Summary of the method: as §2

[28] = organism: Danio rerio; experiment: Otoprotective activity against gentamicin-induced neuromast hair cell death in 4 days post fertilized AB zebrafish larvae assessed as increase in hair cell survival incubated for 6 hrs by inverted microscopic method; format: functional, organism-based
[29] = organism: Mus musculus; conditions: CD-1, 1 to 10 uM
[30] = Binding affinity to MET in CD-1 mouse cochlear outer hair cells measured at +96 mV membrane potential by patch clamp assay
Summary of the method: as §3

[31] = (§5) Otoprotective activity against gentamicin-induced outer hair cell death in CD-1 mouse cochlea at 20 uM after 48 hrs by TRITC-phalloidin staining-based microscopic analysis relative to control; format: functional
Summary of the method: (§6)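 Mouse cochlear cultures coincubated for 48 h with 5 μM gentamicin plus compound (5, 10 or 20 μM). OHCs counted in a 300 μm long segment of the mid-basal cochlea. Counts compared with 0.5% DMSO control and with gentamicin + 0.5% DMSO cultures.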

[32] = organism: Mus musculus; conditions: CD-1, 1 to 10 uM; remark: listed apart in the source
[33] = (§7) Otoprotective activity against gentamicin-induced outer hair cell death in CD-1 mouse cochlea at 10 uM after 48 hrs by TRITC-phalloidin staining-based microscopic analysis relative to control; format: functional
Summary of the method: as §6

[34] = organism: Mus musculus; experiment: Inhibition of MET channel in CD-1 mouse outer hair bundles assessed as time constant of inward current decline at 3 uM at holding potential of […] by patch clamp assay
Summary of the method: as §4

[35] = Cytotoxicity in CD-1 mouse cochlea assessed as disruption of hair bundle morphology in outer hair cell at 20 uM after 48 hrs by confocal microscopic analysis; format: toxicity, tissue-based
Summary of the method: as §2

[36] = system: Pseudomonas aeruginosa; experiment: Effect on gentamycin-induced antibacterial activity against Pseudomonas aeruginosa at 2.2 uM incubated for 16 to 20 hrs by BacTiter-Glo assay; format: ADME, organism-based; conditions: in vivo
[37] = Binding affinity to MET in CD-1 mouse cochlear outer hair cells measured at -84 mV membrane potential by patch clamp assay
Summary of the method: as §3

[38] = organism: Mus musculus; experiment: Inhibition of MET in CD-1 mouse cochlear outer hair cells assessed as reduction in MET currents at 1 to 10 uM measured at -164 mV membrane potential by patch clamp assay
Summary of the method: as §3

[39] = Cytotoxicity in CD-1 mouse cochlea assessed as induction of cell damage in inner hair cell at 20 uM in presence of gentamicin after 48 hrs by confocal microscopic analysis; format: toxicity, tissue-based
Summary of the method: as §2

[40] = Otoprotective activity against gentamicin-induced outer hair cell death in CD-1 mouse cochlea at 5 uM after 48 hrs by TRITC-phalloidin staining-based microscopic analysis relative to control; format: functional
Summary of the method: as §6

[41] = organism: Mus musculus; experiment: Inhibition of MET in CD-1 mouse outer hair cells assessed as reduction in MET currents at 3 to 10 uM measured at -160 mV to +96 mV membrane potential by patch clamp assay
[42] = organism: Mus musculus; experiment: as §7; format: functional
Summary of the method: as §6

[43] = Solubility of the compound; format: physicochemical
[44] = Cytotoxicity in CD-1 mouse cochlea assessed as disruption of hair bundle morphology in inner hair cell at 30 uM after 48 hrs by confocal microscopic analysis; format: toxicity, tissue-based
Summary of the method: as §2

[45] = organism: Mus musculus; experiment: Inhibition of MET in CD-1 mouse cochlea outer hair cells assessed as reduction in MET currents at 1 to 10 uM measured at -150 mV to +100 mV membrane potential by patch clamp assay
[46] = organism: Mus musculus; experiment: Inhibition of MET in CD-1 mouse cochlea outer hair cells assessed as blockade of MET currents at 10 uM measured at -160 mV to +80 mV membrane potential by patch clamp assay relative to control
Summary of the method: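 OHC MET currents recorded before and during exposure to 10 μM compound. Fractional block taken as the current during exposure relative to the control current at each membrane potential.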

[47] = Cytotoxicity in CD-1 mouse cochlea assessed as induction of cell death in outer hair cell at 30 uM in presence of gentamicin after 48 hrs by confocal microscopic analysis; format: toxicity, tissue-based
Summary of the method: as §2

[48] = organism: Mus musculus; experiment: as §5; format: functional
Summary of the method: as §6

[49] = Cytotoxicity in CD-1 mouse cochlea assessed as disruption of hair bundle morphology in outer hair cell at 30 uM after 48 hrs by confocal microscopic analysis; format: toxicity, tissue-based
Summary of the method: as §2

SMILES | Activity [3] | Activity [5] | Activity [6] | Activity [8] | Activity [9] | Activity [10] | Activity [11] | Activity [14] | Activity [15] | inhibition [19] | Activity [20] | pEC50 [21] | Activity [22] | pKd [23] | pKd [24] | TIME [25] [h] | pEC50 [28] | pKd [30] | TIME [34] [h] | Activity [36] | other results
COc1ccccc1OCCNCC(O)COc1cccc2[nH]c3ccccc3c12 (stereo not drawn) [CARVEDILOL] | Non-Toxic | Non-Toxic | Non-Toxic | Non-Toxic | Non-Toxic | Toxic | Toxic | Non-Toxic | Toxic | Active | Non-Toxic | 5.61 | Toxic | 5.20 | 7.00 | 5e-06 | 4.96 | 5.82 | 2.67e-06 | Non-Toxic | inhibition [1]: Active; inhibition [2]: Active; Activity [4]: Toxic; Activity [7]: Toxic; Activity [12]: Toxic; Activity [13]: Toxic; Activity [16]: Toxic; Activity [17]: Toxic; inhibition [18]: Active; Activity [26]: Non-Toxic; Activity [27]: Toxic; inhibition [29]: Active; Activity [31]: 100%; inhibition [32]: inactive; Activity [33]: 100%; Activity [35]: Toxic; pKd [37]: 5.70; inhibition [38]: inactive; Activity [39]: Toxic; Activity [40]: 54%
COc1ccccc1OCCN(CCCOc1cccc2[nH]c3ccccc3c12)CCOc1ccccc1OC |  |  |  |  |  |  |  |  |  |  |  |  |  |  |  |  |  |  |  |  | inhibition [41]: inactive; Activity [42]: inactive; solubility [43]: Insoluble
COc1ccccc1OCCNCCCOc1cccc2[nH]c3ccccc3c12 | Non-Toxic | Non-Toxic | Non-Toxic | Non-Toxic | Non-Toxic | Toxic | Non-Toxic | Non-Toxic | Non-Toxic | Active | Non-Toxic | 5.68 | Non-Toxic | 5.34 | 6.00 | 2.75e-06 | 4.97 | 5.77 | 1.67e-06 | Non-Toxic | Activity [44]: Toxic; inhibition [45]: Active; inhibition [46]: 100%; Activity [47]: Non-Toxic; Activity [48]: Active; Activity [42]: Active; pKd [37]: 5.62; inhibition [38]: inactive; Activity [40]: 88%; Activity [49]: Toxic
